Shown are actives, neighbours in structure and some others; about 1.5% of the full set was active somewhere.
DNMT1 block: blocks human DNA methyltransferase DNMT1 | inhibition (reported as % activation of signal), % at 10 µM | actives 0.83% (n = 360,000) | DNMT1 molecular beacon, Hinp1I cleavage, fluorescence | AID 588458 | P26358
Target sequence (P26358 504-1616 limits assumed): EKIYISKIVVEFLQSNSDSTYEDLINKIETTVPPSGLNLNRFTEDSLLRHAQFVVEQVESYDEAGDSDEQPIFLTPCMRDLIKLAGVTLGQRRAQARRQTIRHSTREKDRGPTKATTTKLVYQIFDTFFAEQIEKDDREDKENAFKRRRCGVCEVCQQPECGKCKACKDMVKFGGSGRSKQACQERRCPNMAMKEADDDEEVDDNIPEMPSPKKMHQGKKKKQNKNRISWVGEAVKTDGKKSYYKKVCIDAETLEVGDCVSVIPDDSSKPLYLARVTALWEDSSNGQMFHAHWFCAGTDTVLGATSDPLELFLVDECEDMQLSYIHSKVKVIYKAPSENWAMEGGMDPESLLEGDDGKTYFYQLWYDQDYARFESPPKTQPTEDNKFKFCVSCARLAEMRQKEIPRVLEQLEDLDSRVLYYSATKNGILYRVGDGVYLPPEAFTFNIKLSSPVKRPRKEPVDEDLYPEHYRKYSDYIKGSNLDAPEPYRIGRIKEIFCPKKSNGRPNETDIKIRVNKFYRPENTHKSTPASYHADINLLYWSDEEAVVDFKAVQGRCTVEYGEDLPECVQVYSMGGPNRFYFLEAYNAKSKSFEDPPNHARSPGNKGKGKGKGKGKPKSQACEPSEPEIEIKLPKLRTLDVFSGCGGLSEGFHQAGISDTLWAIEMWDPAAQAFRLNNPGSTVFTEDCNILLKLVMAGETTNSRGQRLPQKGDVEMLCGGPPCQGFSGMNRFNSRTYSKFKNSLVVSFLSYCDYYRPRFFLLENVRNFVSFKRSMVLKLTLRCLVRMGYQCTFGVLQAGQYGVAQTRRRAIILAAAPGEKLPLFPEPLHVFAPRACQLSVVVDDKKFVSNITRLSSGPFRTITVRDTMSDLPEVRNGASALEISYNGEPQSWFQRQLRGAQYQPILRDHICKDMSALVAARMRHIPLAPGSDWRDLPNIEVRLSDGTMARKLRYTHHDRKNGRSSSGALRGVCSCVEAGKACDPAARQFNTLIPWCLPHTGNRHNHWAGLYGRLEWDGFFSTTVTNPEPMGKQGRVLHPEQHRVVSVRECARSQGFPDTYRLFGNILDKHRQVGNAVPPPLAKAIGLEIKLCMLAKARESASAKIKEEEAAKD
HCV NS3 hel inh: blocks Hepatitis C virus NS3 helicase unwinding; NS3 helicase DNA unwinding, Cy5 molecular beacon fluorescence; inhibition, % at 10.9 µM; actives 0.56% (n = 290,000); AID 1800;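 active = inhibition above the mean of all tested compounds plus 3 SD, set per campaign, cut at about 35% in these data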;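 note: 0% = DMSO wells and 100% = thioflavine S control wells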
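System: HCV NS3 helicase fragment; control set: DMSO and thioflavine S; technique: Cy5 fluorescence at 0 and 60 min, beacon hairpin quenching; reagent: beacon DNA duplex substrate plus ATP; replicates: singlicate; schedule: 1 h reaction at 25 °C, ATP-initiated; medium: MOPS buffer pH 6.5 with MgCl2, DTT, Tween20, BSA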
NSD2 inh: NSD2 (human) methyltransferase inhibition; O96028; NSD2 peptide methylation, AlphaScreen, 120 min; inhibition, % at 12.5 µM; actives 0.54% (n = 310,000)
CASP6 VEID inh: inhibitors of human caspase-6. P55212. purified caspase-6, Z-VEID-R110 cleavage fluorescence. inhibition, % at 12.5 µM. actives 0.53% (n = 350,000);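 active = mean inhibition across replicates at least about 35%, with every replicate also reaching that limit, limit read from the data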;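 note: 0% = median of neutral control wells and 100% = no fluorescence left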
An asterisk follows results filed as active. Cut-off read from the data, not from the text of the source, unless noted: active = inhibition above about 50%; inactive = the rest.

How did NC(=O)CC(NC(=O)Cc1ccc(Br)cc1)c1ccc(NCCc2ccccc2F)c([N+](=O)[O-])c1 (stereo not drawn) do in these assays?
DNMT1 block: 38; CASP6 VEID inh: -2

What do the screens show for `Cc1ccc(C)c(NC(=O)CSc2sc3c(O)cc(=O)[nH]c3c2C#N)c1`?
DNMT1 block: 15; HCV NS3 hel inh: 7; CASP6 VEID inh: 47*

Results for COc1ccc(-c2cc(-c3ccco3)[nH]c(=O)c2C#N)cc1OC ?
DNMT1 block: 6; HCV NS3 hel inh: 31; CASP6 VEID inh: 38*

What do the screens show for `Cc1ccc(C)c(S(=O)(=O)/N=C2\C=C(NS(=O)(=O)c3ccccc3)C(=O)c3ccccc32)c1`?
DNMT1 block: -12; HCV NS3 hel inh: 2; NSD2 inh: 97*; CASP6 VEID inh: 25

How did Cc1ccc(NC(=O)CCCCCC2NC(=O)NC2C)cc1 (stereo not drawn) do in these assays?
DNMT1 block: 0; HCV NS3 hel inh: -6; NSD2 inh: 136*; CASP6 VEID inh: 5

How did CCCCNC(=S)N1CCN(CC)CC1 do in these assays?
DNMT1 block: 2; HCV NS3 hel inh: -6; NSD2 inh: 4; CASP6 VEID inh: 45*

How did Cc1ccc(C(C(=O)NC2CCCCC2)N(Cc2ccccc2)C(=O)Cc2c[nH]c3ccccc23)o1 (stereo not drawn) do in these assays?
DNMT1 block: -11; HCV NS3 hel inh: -10; NSD2 inh: -1

Results for Cc1ccc(S(=O)(=O)N/N=C\c2ccc(C)o2)cc1 ?
DNMT1 block: 35; HCV NS3 hel inh: 6; NSD2 inh: 3; CASP6 VEID inh: 41*

How did O=C(CSc1nc2ccccc2n1CCc1ccccc1)c1ccc(O)c(O)c1 do in these assays?
DNMT1 block: 97*; HCV NS3 hel inh: 16; NSD2 inh: 102*; CASP6 VEID inh: 70*

Results for Cc1ccc(NC2=C/C(=N/S(=O)(=O)c3cccs3)c3ccccc3C2=O)cc1C ?
DNMT1 block: 43; HCV NS3 hel inh: -9; NSD2 inh: 0; CASP6 VEID inh: 0

How did O=C(CCOc1ccccc1)N1CCN(S(=O)(=O)c2ccccc2F)CC1 do in these assays?
DNMT1 block: -3; NSD2 inh: -2; CASP6 VEID inh: 48*

Results for Cc1ccc(C(=O)NCC(c2ccco2)N2CCc3ccccc3C2)cc1 (stereo not drawn) ?
DNMT1 block: 0; NSD2 inh: 3; CASP6 VEID inh: 14

How did O=C(Cc1cccc([N+](=O)[O-])c1)Nc1cccc(C(=O)N2CCOCC2)c1 do in these assays?
DNMT1 block: 2; CASP6 VEID inh: -3

How did CC1CCCCN1CCNC(=O)c1cc2c(-c3ccccc3F)nn(C)c2s1 (stereo not drawn) do in these assays?
DNMT1 block: 2; HCV NS3 hel inh: -25; CASP6 VEID inh: 1

Results for COc1ccc(C(=O)NCC(c2ccco2)N2CCCC2)cc1S(=O)(=O)N1CCCCC1C (stereo not drawn) ?
DNMT1 block: 3; NSD2 inh: 4; CASP6 VEID inh: 53*

What do the screens show for `O=C1CC(SC(=S)C2CCCC2=O)C(=O)N1` (stereo not drawn)?
DNMT1 block: 69*; NSD2 inh: 34; CASP6 VEID inh: 49*

Results for CN(C)CCNc1ccc(Cl)cc1[N+](=O)[O-] ?
DNMT1 block: 4; HCV NS3 hel inh: 4; NSD2 inh: 3; CASP6 VEID inh: 0

How did O=C1C(Cl)=C(Nc2ccccc2)C(=O)c2ccccc21 do in these assays?
DNMT1 block: -8; HCV NS3 hel inh: 15; NSD2 inh: 0; CASP6 VEID inh: 5

What do the screens show for `COc1cc(/C=C(\C(=O)O)c2ccc(S(=O)(=O)N3CCCC3)s2)ccc1OCCC(C)C`?
DNMT1 block: 22; NSD2 inh: 8; CASP6 VEID inh: 45*

How did C/C=C/c1cnc2c(c1)C(=O)N([C@H](C)CO)C[C@H](C)[C@H](CN(C)C(=O)C1CCOCC1)O2 do in these assays?
CASP6 VEID inh: -2

How did C=C(C)C(=O)Nc1cccc(C2=NOC3(C2)C[C@H](C(N)=O)N(C(=O)/C=C/C)C3)c1 (stereo partly drawn) do in these assays?
DNMT1 block: 99*; CASP6 VEID inh: 53*

What do the screens show for `O=c1cc(-c2ccccc2)oc2cc(O)c(O)c(O)c12`?
DNMT1 block: 9; CASP6 VEID inh: 44*

What do the screens show for `O=C1NN(c2cccc(Br)c2)C(=O)/C1=C/c1ccc(-c2cc([N+](=O)[O-])ccc2O)o1`?
DNMT1 block: 53*; HCV NS3 hel inh: 18

How did Cc1ccc(/C=C2\C(=N)N3N=C(CC(=O)N4CCOCC4)SC3=NC2=O)o1 do in these assays?
DNMT1 block: 13; HCV NS3 hel inh: 4; NSD2 inh: 4; CASP6 VEID inh: 38*

How did C[C@H](CO)N1C[C@H](C)[C@@H](CN(C)S(=O)(=O)c2cn(C)cn2)Oc2c(NC(=O)C3CCOCC3)cccc2C1=O do in these assays?
CASP6 VEID inh: 1

Bioassay records deposited in PubChem BioAssay by several laboratories.
